Experimental findings from ChEMBL document CHEMBL1125235, “Doxorubicin analogues incorporating chemically reactive substituents” (J Med Chem, 1991) are described below.

The test system of one assay is L1210. Briefly: Ability to inhibit growth of L1210 leukemic cell lines was determined in an in vitro MTT assay. The note with it: Mus musculus. Type of assay: functional, cell-based. Put shortly: (§1)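 Murine leukemia cells in RPMI 1640 with 10% heat-inactivated FCS, 2-mercaptoethanol; exponentially growing at 10^6 cells/mL, exposed to varying drug concentrations (DMSO stock, final 0.5% DMSO; controls same) for 1 h at 37 °C, washed twice with ice-cold PBS, resuspended at 2 × 10^5/mL in drug-free medium, cultured 72 h. IC50 = concentration giving 50% growth inhibition versus untreated controls.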

In assay [1] the test system is MES-SA. Nature of the assay: Ability to inhibit growth of doxorubicin-sensitive (MES-SA) uterine sarcoma cell line was determined in an in vitro MTT assay. The note with it: Homo sapiens. Type of assay: functional, cell-based. Put shortly: (§2)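 Uterine sarcoma cells in Waymouth's/McCoy's 5A with 15% FCS and insulin. MES-SA seeded at 4 × 10^3, MES-SA/DOX at 6 × 10^3 per well, attached 16–24 h, then given drug-containing medium (final DMSO 0.5%) for 72 h. MTT added for 3 h at 37 °C, formazan dissolved in DMSO, OD read at 570 nm. IC50 versus untreated controls.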

The test system of assay [2] is MES-SA. Briefly: Ability to inhibit growth of doxorubicin-resistant (MES-SA/DOX) uterine sarcoma cell line was determined in an in vitro MTT assay. The note with it: Homo sapiens. The format is functional, cell-based. Put shortly:
as §2

A further assay deals with P388. Nature of the assay: Ability to inhibit growth of P388 leukemic cell line was determined in an in vitro MTT assay. Conditions: Mus musculus. The format is functional, cell-based. The method, boiled down: as §1
The subject of the next assay is KBM-3 cell line. Briefly: Ability to inhibit growth of human myelogenous leukemic cell line KBM-3 was determined in an in vitro clonogenic assay.
The test system of the next assay is KBM-3/DOX cell line. Briefly: Ability to inhibit growth of human myelogenous leukemic cell line KBM-3 variant namely KBM-3/DOX, was determined in an in vitro clonogenic assay.

In the case of `COc1cccc2c1C(=O)c1c(O)c3c(c(O)c1C2=O)C[C@](O)(C(=O)CO)C[C@@H]3OC1CC(NC(=O)CCl)C(O)C(C)O1` (stereo partly specified), the IC50 amounted to 2100 nM with L1210, 400 nM in the assay on MES-SA [1], 2700 nM with MES-SA [2] and 2900 nM with P388.
Consider `COc1cccc2c1C(=O)c1c(O)c3c(c(O)c1C2=O)C[C@](O)(C(=O)CO)C[C@@H]3OC1CC(NC(=O)N(CCCl)N=O)C(O)C(C)O1` (stereo partly specified), for which the IC50 came to 2900 nM in the assay with L1210; 800 nM with MES-SA [1]; 7700 nM in the assay with MES-SA [2]; 210 nM in the assay with KBM-3 cell line; 2900 nM in the assay with P388; 250 nM in the assay on KBM-3/DOX cell line.
For `COc1cccc2c1C(=O)c1c(O)c3c(c(O)c1C2=O)C[C@](O)(C(=O)CO)C[C@@H]3OC1CC(NC(=O)c2ccc(S(=O)(=O)F)cc2)C(O)C(C)O1` (stereo partly specified), the IC50 was determined as 6900 nM in the assay with L1210, 3800 nM in the assay with MES-SA [1], 6900 nM in the assay with MES-SA [2] and 7700 nM with P388.
`COc1cccc2c1C(=O)c1c(O)c3c(c(O)c1C2=O)C[C@](O)(C(=O)CO)C[C@@H]3OC1CC(NC(=O)CBr)C(O)C(C)O1` (stereo partly specified): the IC50 in the assay on L1210 amounted to 2100 nM; in the assay with MES-SA [1], 200 nM; in the assay with MES-SA [2], 800 nM; in the assay with KBM-3 cell line, 140 nM; in the assay on P388, 1500 nM; with KBM-3/DOX cell line, 160 nM.
Consider `COc1cccc2c1C(=O)c1c(O)c3c(c(O)c1C2=O)C[C@@](O)(C(=O)CO)C[C@@H]3O[C@H]1C[C@H](N)[C@H](O)[C@H](C)O1` [DOXORUBICIN], for which the IC50 was determined as 200 nM with L1210; 40 nM with MES-SA [1]; 4200 nM in the assay with MES-SA [2]; 26 nM with KBM-3 cell line; 1220 nM in the assay on P388; 490 nM with KBM-3/DOX cell line.
